Active and inactive are the calls of the source. The rule behind the calls is not given here.
Tests used:
[1] = system: Plasmodium falciparum; assay: Resistance index, ratio of IC50 for chloroquine-resistant Plasmodium falciparum K1 to IC50 for chloroquine-sensitive Plasmodium falciparum D10; assay type: functional
Summary of the method: (§1)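 Resistance index is the IC50 against the resistant strain divided by the IC50 against D10. Both IC50s come from the lactate dehydrogenase growth assay on asexual blood stages, run by the same serial-dilution protocol.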

[2] = Dissociation constant, pKa of the compound with quinoline heteroaromatic N atom by pH titration method; assay type: physicochemical
[3] = system: Plasmodium falciparum; assay: Antimalarial activity against erythrocyte stages of chloroquine-sensitive Plasmodium falciparum D10 infected in human erythrocytes by lactate dehydrogenase assay; assay type: functional, organism-based
Summary of the method: (§2)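 Asexual blood-stage P. falciparum in continuous culture (modified Trager–Jensen), read out by parasite lactate dehydrogenase. Stocks are 2 mg/mL in DMSO or methanol. […] IC50 comes from nonlinear dose–response fitting.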

[4] = Inhibition of beta-hematin formation assessed as equivalents of drug relative to hematin for 50% inhibition at pH 4.5 by BHIA assay; assay type: functional
Summary of the method: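 β-Hematin formation mediated by 4.5 M acetate, pH 4.5, in a 96-well plate format. Unconverted hematin is dissolved with 5% (v/v) aqueous pyridine at pH 7.5, which leaves β-hematin undissolved. Result expressed as equivalents of compound relative to hematin at 50% inhibition.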

[5] = system: Plasmodium falciparum; assay: Antimalarial activity against erythrocyte stages of chloroquine-resistant Plasmodium falciparum K1 infected in human erythrocytes by lactate dehydrogenase assay; assay type: functional, organism-based; summary of the method: as §2
[6] = Dissociation constant, pKa of the compound with basic tertiary amino group by pH titration method; assay type: physicochemical
[7] = biological target: T1, Chloroquine resistance transporter (Plasmodium falciparum) (UniProt Q9N623); assay: Inhibition of chloroquine-sensitive Plasmodium falciparum D10 chloroquine resistance transporter expressed in xenopus laevis oocytes assessed as inhibition of [3H]chloroquine uptake after 1 to 2 hrs; assay type: cell-based; settings: Oocyte
T1 sequence (whole entry): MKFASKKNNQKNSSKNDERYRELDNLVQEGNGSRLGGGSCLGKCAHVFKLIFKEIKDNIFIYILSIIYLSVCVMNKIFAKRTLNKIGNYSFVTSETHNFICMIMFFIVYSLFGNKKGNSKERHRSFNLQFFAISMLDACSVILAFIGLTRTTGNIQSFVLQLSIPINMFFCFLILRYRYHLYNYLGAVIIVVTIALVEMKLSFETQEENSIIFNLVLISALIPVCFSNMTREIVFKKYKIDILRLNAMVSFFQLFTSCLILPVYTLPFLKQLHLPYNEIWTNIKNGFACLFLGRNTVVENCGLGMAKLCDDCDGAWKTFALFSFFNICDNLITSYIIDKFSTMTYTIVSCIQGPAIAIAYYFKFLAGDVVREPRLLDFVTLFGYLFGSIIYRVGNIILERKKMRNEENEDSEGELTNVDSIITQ

[8] = system: Plasmodium berghei; assay: Antimalarial activity against Plasmodium berghei infected in NMRI mouse assessed as parasitized red blood cells level at 100 mg/kg, po administered on day 0, 1, 2 and 3 after postinfection measured on day 4 (reference value: 78%); assay type: functional
[9] = system: Plasmodium berghei; assay: Antimalarial activity against Plasmodium berghei infected in NMRI mouse assessed as host survival time at 100 mg/kg, po administered on day 0, 1, 2 and 3 after postinfection (reference value: 4 days); assay type: functional
Summary of the method: (§3)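 P. berghei in female NMRI mice (modified Peters 4-day test): 0.2 mL of donor blood diluted to 10^8 parasitized erythrocytes/mL given i.v. Oral dosing starts 4 h postinfection, with further daily doses at 24, 48 and 72 h by regimen. Groups of 3 treated and 5 untreated mice. Survival followed to day 30, and survivors are checked for parasitemia.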

[10] = system: Plasmodium berghei; assay: Antimalarial activity against Plasmodium berghei infected in NMRI mouse assessed as reduction of parasitemia level at 100 mg/kg, po administered on day 0, 1, 2 and 3 after postinfection (reference value: 0.12%); assay type: functional; design: scale not given: the % may be the effect or the level left
[11] = system: Plasmodium berghei; assay: Antimalarial activity against Plasmodium berghei infected in NMRI mouse assessed as reduction of parasitemia level at 30 mg/kg, po administered on day 0, 1, 2 and 3 after postinfection (reference value: 0.38%); assay type: functional; design: scale not given: the % may be the effect or the level left
[12] = system: Plasmodium berghei; assay: Antimalarial activity against Plasmodium berghei infected in NMRI mouse assessed as parasitized red blood cells level at 30 mg/kg, po administered on day 0, 1, 2 and 3 after postinfection measured on day 4 (reference value: 78%); assay type: functional
[13] = system: Plasmodium berghei; assay: Antimalarial activity against Plasmodium berghei infected in NMRI mouse assessed as host survival time at 30 mg/kg, po administered on day 0, 1, 2 and 3 after postinfection (reference value: 4 days); assay type: functional; summary of the method: as §3
[14] = biological target: T2, Chloroquine resistance transporter (Plasmodium falciparum, UniProt Q9N623); assay: Inhibition of chloroquine-resistant Plasmodium falciparum Dd2 chloroquine resistance transporter expressed in xenopus laevis oocytes assessed as inhibition of [3H]chloroquine uptake after 1 to 2 hrs; assay type: cell-based, Oocyte
T2 sequence (Q9N623 whole entry): T1 sequence (whole entry)

[15] = system: CHO; assay: Cytotoxicity against CHO cells by MTT assay; assay type: cell-based; settings: Cricetulus griseus
Summary of the method: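 CHO cells, MTT colorimetric growth read-out. Compound from a 2 mg/mL stock, tested from 100 μg/mL in 10-fold serial dilutions in complete medium (5 concentrations, lowest 0.01 μg/mL). Emetine reference. IC50 from nonlinear dose–response fitting; mean ± SEM, n = 3.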

[16] = Selectivity index, ratio of IC50 for CHO cells to IC50 for chloroquine-sensitive Plasmodium falciparum D10; assay type: toxicity, cell-based; settings: hamster, read-out: Ratio IC50
Summary of the method: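 The D10 value came from parasite lactate dehydrogenase read-out on erythrocytic cultures, 10 two-fold dilutions from 100 ng/mL, with nonlinear dose–response fitting.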

[17] = system: Plasmodium berghei; assay: Antimalarial activity against Plasmodium berghei infected in NMRI mouse assessed as host survival time at 100 mg/kg, po administered on day 0, 1 and 2 after postinfection (reference value: 4 days); assay type: functional; summary of the method: as §3
[18] = system: Plasmodium berghei; assay: Antimalarial activity against Plasmodium berghei infected in NMRI mouse assessed as reduction of parasitemia level at 100 mg/kg, po administered on day 0, 1 and 2 after postinfection (reference value: 0.11%); assay type: functional; design: scale not given: the % may be the effect or the level left
[19] = system: Plasmodium berghei; assay: Antimalarial activity against Plasmodium berghei infected in NMRI mouse assessed as reduction of parasitemia level at 30 mg/kg, po administered on day 0, 1 and 2 after postinfection (reference value: 0.13%); assay type: functional; design: scale not given: the % may be the effect or the level left
[20] = system: Plasmodium berghei; assay: Antimalarial activity against Plasmodium berghei infected in NMRI mouse assessed as parasitized red blood cells level at 30 mg/kg, po administered on day 0, 1 and 2 after postinfection measured on day 4 (reference value: 78%); assay type: functional
[21] = system: Plasmodium berghei; assay: Antimalarial activity against Plasmodium berghei infected in NMRI mouse assessed as host survival time at 30 mg/kg, po administered on day 0, 1 and 2 after postinfection (reference value: 4 days); assay type: functional; summary of the method: as §3
[22] = system: Plasmodium berghei; assay: Antimalarial activity against Plasmodium berghei infected in NMRI mouse assessed as parasitized red blood cells level at 100 mg/kg, po administered on day 0, 1 and 2 after postinfection measured on day 4 (reference value: 78%); assay type: functional
[23] = system: Plasmodium falciparum; assay: Antimalarial activity against erythrocyte stages of chloroquine-resistant Plasmodium falciparum W2 infected in human erythrocytes by lactate dehydrogenase assay; assay type: functional, organism-based; summary of the method: as §2
[24] = system: Plasmodium falciparum; assay: Resistance index, ratio of IC50 for chloroquine-resistant Plasmodium falciparum W2 to IC50 for chloroquine-sensitive Plasmodium falciparum D10; assay type: functional; summary of the method: as §1
[25] = system: Plasmodium falciparum; assay: Antimalarial activity against erythrocyte stages of chloroquine-resistant Plasmodium falciparum RSA11 infected in human erythrocytes by lactate dehydrogenase assay; assay type: functional, organism-based; summary of the method: as §2
[26] = system: Plasmodium falciparum; assay: Resistance index, ratio of IC50 for chloroquine-resistant Plasmodium falciparum RSA11 to IC50 for chloroquine-sensitive Plasmodium falciparum D10; assay type: functional; summary of the method: as §1
[27] = system: Plasmodium berghei; assay: Antimalarial activity against Plasmodium berghei infected in NMRI mouse assessed as reduction of parasitemia level at 30 mg/kg, po administered as single dose 4 hrs post infection (reference value: 2.76%); design: scale not given: the % may be the effect or the level left
[28] = system: Plasmodium berghei; assay: Antimalarial activity against Plasmodium berghei infected in NMRI mouse assessed as host survival time at 100 mg/kg, po administered as a single dose 4 hrs post infection (reference value: 4 days)
[29] = system: Plasmodium falciparum; assay: Resistance index, ratio of IC50 for chloroquine-resistant Plasmodium falciparum Dd2 to IC50 for chloroquine-sensitive Plasmodium falciparum D10; assay type: functional; summary of the method: as §1
[30] = system: Plasmodium berghei; assay: Antimalarial activity against Plasmodium berghei infected in NMRI mouse assessed as parasitized red blood cells level at 100 mg/kg, po administered as single dose 4 hrs post infection measured on day 4 (reference value: 78%)
[31] = system: Plasmodium falciparum; assay: Antimalarial activity against erythrocyte stages of chloroquine-resistant Plasmodium falciparum Dd2 infected in human erythrocytes by lactate dehydrogenase assay; assay type: functional, organism-based; summary of the method: as §2
[32] = system: Plasmodium berghei; assay: Antimalarial activity against Plasmodium berghei infected in NMRI mouse assessed as host survival time at 30 mg/kg, po administered as a single dose 4 hrs post infection (reference value: 4 days)
[33] = system: Plasmodium berghei; assay: Antimalarial activity against Plasmodium berghei infected in NMRI mouse assessed as reduction of parasitemia level at 100 mg/kg, po administered as single dose 4 hrs post infection (reference value: 0.16%); design: scale not given: the % may be the effect or the level left
[34] = system: Plasmodium berghei; assay: Antimalarial activity against Plasmodium berghei infected in NMRI mouse assessed as parasitized red blood cells level at 30 mg/kg, po administered as single dose 4 hrs post infection measured on day 4 (reference value: 78%)

Structure (SMILES)	Ratio IC50 [1]	pKa [2]	IC50 [3]	IC50 [4]	IC50 [5]	pKa [6]	other results
COc1ccc(CN(C)Cc2ccccc2CNc2ccnc3cc(Cl)ccc23)cc1	0.8	7.47	175 nM	0.46 equivalents	134 nM	9.85	–
CN(Cc1ccc(N(C)C)cc1)Cc1ccccc1CNc1ccnc2cc(Cl)ccc12	0.8	7.4	178 nM	0.48 equivalents	149 nM	9.71	–
CCN(CC)CCCC(C)Nc1ccnc2cc(Cl)ccc12 (stereo not given) [CHLOROQUINE]	–	–	–	1.9 equivalents	–	–	inhibition [7]: Active
CN(Cc1ccccc1)Cc1ccccc1CNc1ccnc2cc(Cl)ccc12	0.9	7.57	140 nM	1.1 equivalents	122 nM	9.85	Activity [8]: 0.09%; Time [9]: 30 days; Activity [10]: 99.9%; Activity [11]: 99.6%; Activity [12]: 0.3%; Time [13]: 20.7 days; IC50 [14]: 58000 nM
COc1ccc(CN(C)Cc2cccc(CNc3ccnc4cc(Cl)ccc34)c2)cc1	1.3	7.38	91 nM	0.52 equivalents	120 nM	9.67	–
CN(Cc1ccc(N(C)C)cc1)Cc1cccc(CNc2ccnc3cc(Cl)ccc23)c1	–	7.36	> 0.1 µg/mL	0.5 equivalents	281 nM	9.67	–
CN(Cc1ccc(CNc2ccnc3cc(Cl)ccc23)cc1)Cc1ccc(N(C)C)cc1	0.8	7.33	47 nM	0.4 equivalents	36 nM	9.66	IC50 [15]: > 225000 nM; selectivity ratio [16]: > 4790
CC[C@H]1CN2CCc3cc(OC)c(OC)cc3[C@@H]2C[C@@H]1C[C@H]1NCCc2cc(OC)c(OC)cc21 [EMETINE]	–	–	–	–	–	–	IC50 [15]: 80 nM
COc1ccc(CN(C)Cc2ccc(CNc3ccnc4cc(Cl)ccc34)cc2)cc1	0.7	7.44	130 nM	1.44 equivalents	88 nM	9.7	–
CN(Cc1ccc(Cl)cc1)Cc1ccccc1CNc1ccnc2cc(Cl)ccc12	–	7.44	–	1.4 equivalents	1130 nM	9.6	–
CN(Cc1ccccc1)Cc1cccc(CNc2ccnc3cc(Cl)ccc23)c1	1	7.63	41 nM	0.69 equivalents	43 nM	9.77	Time [17]: 30 days; IC50 [15]: 70000 nM; selectivity ratio [16]: 1270; Activity [18]: 99.9%; Activity [19]: 99.9%; Activity [20]: 0.1%; Time [21]: 16.7 days; IC50 [14]: 36000 nM; Activity [22]: 0.09%
CN(Cc1ccc(Cl)cc1)Cc1ccc(CNc2ccnc3cc(Cl)ccc23)cc1	–	7.44	> 0.1 µg/mL	0.34 equivalents	> 10 µg/mL	9.74	–
CN(Cc1ccc(Cl)cc1)Cc1cccc(CNc2ccnc3cc(Cl)ccc23)c1	0.6	7.55	138 nM	0.66 equivalents	85 nM	9.89	–
CN(Cc1ccccc1)Cc1ccc(CNc2ccnc3cc(Cl)ccc23)cc1	0.9	7.56	22 nM	0.32 equivalents	25 nM	9.9	IC50 [23]: 23 nM; Ratio IC50 [24]: 1; IC50 [25]: 38 nM; Ratio IC50 [26]: 1.7; Activity [27]: 97%; Time [28]: 10 days; IC50 [15]: > 249000 nM; selectivity ratio [16]: > 9220; Ratio IC50 [29]: 1.2; Activity [30]: 0.12%; inhibition [7]: Active; IC50 [31]: 26 nM; Time [32]: 6.7 days; IC50 [14]: 69000 nM; Activity [33]: 99.8%; Activity [34]: 2.16%

Reference: ChEMBL document CHEMBL1828581 (J Med Chem, 2011)
